Bioassay records from PubChem.
Rows were chosen to be rich in hits. Some 3.7% of all compounds tested hit in one or more screens of this group.
KCNQ1 inh: inhibitors of human KCNQ1 channel, primary screen, cell-based, thallium flux, high-throughput. AID 2642, 2010. actives 1.3% (n = 310,000). B-score at 10 µM. CHO-K1 KCNQ1, FluxOR thallium flux fluorescence; stronger effect = higher value. Potassium voltage-gated channel subfamily KQT member 1 (Homo sapiens), P51787;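 active = compounds whose thallium flux B-score, printed positive for inhibition, exceeds three library SD while starting fluorescence stays within three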;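 note: channel opened by potassium depolarization with thallium stimulus after 20 min compound exposure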
Target sequence (P51787 whole entry, looked up): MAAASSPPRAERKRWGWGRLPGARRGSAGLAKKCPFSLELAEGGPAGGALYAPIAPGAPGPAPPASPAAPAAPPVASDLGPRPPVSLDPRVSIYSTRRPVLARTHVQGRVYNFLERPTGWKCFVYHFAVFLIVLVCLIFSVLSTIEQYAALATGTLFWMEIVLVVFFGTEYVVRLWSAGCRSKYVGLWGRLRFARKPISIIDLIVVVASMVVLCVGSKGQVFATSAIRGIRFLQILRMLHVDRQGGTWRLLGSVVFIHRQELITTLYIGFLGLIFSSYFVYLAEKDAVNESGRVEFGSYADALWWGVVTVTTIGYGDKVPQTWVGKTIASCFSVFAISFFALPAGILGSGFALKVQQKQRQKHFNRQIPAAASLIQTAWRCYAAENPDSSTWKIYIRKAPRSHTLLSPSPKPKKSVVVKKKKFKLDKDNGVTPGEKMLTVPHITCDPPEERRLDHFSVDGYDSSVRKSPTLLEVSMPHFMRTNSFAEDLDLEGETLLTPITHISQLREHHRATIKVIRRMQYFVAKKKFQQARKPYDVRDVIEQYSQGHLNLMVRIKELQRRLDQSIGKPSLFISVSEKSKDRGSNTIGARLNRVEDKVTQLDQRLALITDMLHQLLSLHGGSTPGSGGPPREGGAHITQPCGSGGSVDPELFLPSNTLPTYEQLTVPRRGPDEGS
Kir21 block: inhibitors of mouse Kir2.1 inward-rectifier potassium channel | Inward rectifier potassium channel 2 (Mus musculus), P35561 | HEK293-Kir2.1, FluxOR thallium flux fluorescence; stronger effect = lower value | B-score at 10 µM | actives 0.85% (n = 310,000) | AID 1672, 2009;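 active = fluorescence ratio B-score at or below minus 3 SD of library scores, with starting-brightness B-score within 2 SD, cut at about -4.2 in these data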;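 note: channel flux triggered by added potassium and thallium sulfate stimulus; B-score of peak minus minimum fluorescence over baseline after thallium stimulus; more negative B-score means stronger Kir2.1 block with less thallium influx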
KCNK9 block: KCNK9 potassium channel inhibitors, primary screen, HEK293 cells, thallium flux; FluxOR thallium flux fluorescence; stronger effect = lower value; B-score at 10 µM; actives 1.2% (n = 310,000); AID 488922, 2010;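 active = ratio B-score over 3 SD below the library mean, with starting fluorescence within 5 SD of its mean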;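 note: negative B-score means less thallium flux so channel inhibition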
hERG protect: hERG rescue from dofetilide block, primary screen, cell-based, CHO-hERG, FluxOR thallium flux, dofetilide IC70; dofetilide IC70 present; activation (rescue from dofetilide block), less the hit threshold, % at 10 µM; Voltage-gated inwardly rectifying potassium channel KCNH2 (Homo sapiens), Q12809; actives 0.51% (n = 310,000); AID 1511, 2009;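 active = activation above the mean of controls blocked by dofetilide plus 5 SD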;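 note: thallium influx through hERG after potassium depolarization seen as dye fluorescence rise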
KCNK3 block: human KCNK3 channel inhibitors, primary screen, CHO cells, FluxOR thallium flux, B-score. FluxOR fluorescence; stronger effect = lower value. B-score at 10 µM. actives 0.84% (n = 340,000);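 active = B-score under library mean minus 4 SD, starting fluorescence ratio at most library mean plus 5 SD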;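 note: more negative B-score means stronger inhibition of thallium flux through KCNK3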
KCNQ1 act: potentiators or activators of KCNQ1 channel, primary screen, cell-based, thallium flux, high-throughput. Potassium voltage-gated channel subfamily KQT member 1 (Homo sapiens), P51787. CHO-K1 KCNQ1, thallium flux FluxOR fluorescence; stronger effect = higher value. B-score at 10 µM. actives 0.35% (n = 310,000). AID 2648, 2010;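 active = fluorescence ratio B-score, a plate-corrected score, at least three library SD, with initial intensity B-score within 5 SD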
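Assay system: CHO-K1 cells stably expressing KCNQ1; Medium: assay buffer with matched DMSO; Also added: K+/Tl+ depolarizing stimulus; Dosing: single dose; Timing: dye 90 min, compound 20 min, room temperature; Measured by: kinetic FluxOR thallium fluorescence, 10-s 1-Hz baseline, 110-s post-stimulus read; Read-out: peak-minus-minimum fluorescence over initial fluorescence, negative-control normalized, B-scored.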
* = called active by the depositor; i = inactive; . = no result given.

SMILES	KCNQ1 inh	Kir21 block	KCNK9 block	hERG protect	KCNK3 block	KCNQ1 act
NS(=O)(=O)c1ccc(CCNC(=O)CN2CCN(Cc3cccc4ccccc34)CC2)cc1	i	-0.01	i	-14.7	i	i
Cc1cccc(-n2c(N)c(-c3nc4ccccc4n3C)c3nc4ccccc4nc32)c1	i	-0.09	i	-14.5	-8.76*	i
CCC(C(=O)NCCCc1ccccc1)c1ccccc1 (stereo unspecified)	i	-3.86	i	-13.8	i	i
CN1CCc2c(sc3c2C(=O)NC(c2ccccc2)N3)C1 (stereo unspecified)	i	-0.44	i	-3.0	i	i
O=C1C=C(c2ccc3ccccc3c2)C[C@@H](c2ccc(F)cc2)C1	.	.	.	.	i	.
O=C(COc1ccc(F)cc1)N1c2ccccc2CCc2ccccc21	i	-3.59	i	-3.8	i	i
COc1cc(C(=S)N2CCN(c3cccc(Cl)c3)CC2)ccc1O	i	-1.03	i	5.8*	i	i
Cc1ccc(NC(=O)NC2CC(=O)N(c3ccc4c(c3)OCCO4)C2)cc1F (stereo unspecified)	i	1.8	i	-5.5	i	i
O=C(NC(=S)NNC(=O)c1ccco1)c1ccc(Br)cc1	6*	-0.08	i	-8.9	i	i
CCC(=O)Oc1ccc2c(c1)O/C(=C\c1ccco1)C2=O	6*	-0.78	i	-15.6	i	i
CCOC(=O)[C@@H]1[C@H]2COc3ccccc3[C@H]2N2C(=O)N(c3ccc(Cl)cc3)C(=O)[C@]12C	i	0	i	-4.4	i	i
O=C(C[C@H]1C/C=C\CCCC(=O)OC[C@H]2CCCN2C1=O)NCCO	.	.	.	.	i	.
CCC1CCCCN1CCCNC(=O)C1CCN(Cc2nc(-c3ccc(Cl)cc3)oc2C)CC1 (stereo unspecified)	i	-1.17	i	-8.8	i	i
CCn1nc(NS(=O)(=O)c2ccccc2[N+](=O)[O-])c2cc3ccc(C)cc3nc21	i	0.59	i	-10.6	i	i
O=C1NC(=Nc2ccccc2Cl)S/C1=C\c1cccc([N+](=O)[O-])c1O	6*	0	i	-13.3	i	i
CCCN(Cc1ccccc1)C(=S)NC(=O)c1ccccc1[N+](=O)[O-]	i	-0.78	i	29.0*	i	i
O=C(NCC(=O)N1CCCC(C(F)(F)F)C1)c1cccs1 (stereo unspecified)	.	.	.	.	i	.
CCCC(=O)Nc1ccc(Cl)c(-c2nc3ncccc3o2)c1	i	1.12	-7.98*	-8.5	i	i
Cc1ccc(S(=O)(=O)N2[C@@H](c3cccc(Cl)c3)C(C(=O)O)=CC[C@H]2c2cccs2)cc1	.	.	.	.	i	.
COc1ccc(OC)c(-c2cc(C(=O)N3CCc4ccccc4C3)no2)c1	6*	1.63	i	-9.6	i	i
Cn1cc(/C=C2\SC(=O)NC2=S)c2ccccc21	i	-2.13	i	15.9*	i	i
CC(OC(=O)C1CC1)C(=O)Nc1cc(Cl)cc(Cl)c1 (stereo unspecified)	.	.	.	.	-8.71*	.
Cc1noc(C)c1COc1ccc(C(=O)N2CCC(C(N)=O)CC2)cc1	.	.	.	.	i	.
COc1cc(NC(=O)c2ccc3c(c2)S(=O)(=O)N=C2CCCCCN23)cc(OC)c1	i	0.76	i	-2.7	i	i
CC(C)[N+]1(C)[C@@H]2CC[C@H]1CC(OC(=O)C(CO)c1ccccc1)C2 (stereo partly specified)	i	-0.11	i	.	i	22*
SMILES	KCNQ1 inh	Kir21 block	KCNK9 block	hERG protect	KCNK3 block	KCNQ1 act
Cc1cccc2sc(NC(=O)CN(C)S(=O)(=O)c3ccc(Br)s3)nc12	i	0.95	i	-6.2	-9.91*	i
OCCN1CCN(CC(O)COc2ccc(Cl)cc2)CC1 (stereo unspecified)	i	0.18	i	-4.3	i	i
CCOc1ccc(-c2cc(C(=O)OC)[nH]n2)cc1	i	0.34	i	9.4*	i	i
Cc1cc(NC(=O)c2ccc(Cn3nc(C)c(Br)c3C)o2)no1	i	0.14	i	-0.3	i	i
COc1ccccc1-c1nnc(SCC(=O)NNC(=O)c2ccccc2F)n1C	.	.	.	.	i	.
O=C(CCC1CCCCC1)NCCN1C2=NC[C@H](Cc3ccccc3)N2C[C@H]1Cc1ccc(O)cc1	i	-3.4	i	-12.2	i	i
Oc1c(Br)cc(Br)cc1CNc1cnc2ccccc2c1	6*	-0.28	i	-10.1	i	i
O=C(Nc1cccc(NC(=O)c2ccccc2[N+](=O)[O-])n1)c1ccccc1[N+](=O)[O-]	i	-2	i	-12.1	-9.54*	i
CCOc1ccc(N=Nc2ccc(O)c3ncccc23)cc1	i	1.68	i	10.6*	i	i
CCCCCC(=O)Nc1nc(C)c(-c2csc(Nc3cc(OC)ccc3OC)n2)s1	i	0.19	-7.25*	-9.9	i	i
C#CCCOC(=O)N1C2=NC(C(=O)OC)=C(C(=O)OC)[C@@H]3N(C)c4ccccc4[C@]23C[C@H]1C(=O)OC	i	0.31	i	-9.0	i	i
CCOC(=O)c1ccc(Oc2cc(C)nc(SC)n2)cc1	i	-1.6	i	5.5*	i	i
S=C(NCc1ccc2c(c1)OCO2)NC1CCN(Cc2ccccc2)CC1	i	-12.3*	i	-6.8	i	i
COc1ccc(CN(Cc2cccn2C)S(=O)(=O)c2ccc(F)cc2)cc1	i	1.43	-6.85*	-2.1	i	i
Cc1cc(NC(=O)c2cccs2)cc(-c2nc3ncccc3o2)c1O	i	1.48	-8*	-3.2	i	i
CCSc1nnc(CSc2ncccn2)n1C	i	-1.62	i	-7.7	i	i
COC(=O)c1ccccc1NC(=O)Cn1cnc2ccc(S(=O)(=O)N3CCC(C)CC3)cc2c1=O	i	1.39	i	-0.6	i	i
COc1ccccc1C(=O)ON=C1c2ccccc2-c2ccccc21	i	1.79	-8.09*	-19.1	i	i
O=C(NNc1c(F)c(F)cc(F)c1F)c1cc2ccccc2oc1=O	i	-1.85	i	9.9*	i	i
N#Cc1ccc(C(=O)NNC(=O)c2ccncc2)cc1	i	-0.13	i	-6.9	i	i
CN1CCC(N(C)C(=O)c2ccc(Cl)c(S(=O)(=O)N3CCOCC3)c2)CC1	.	.	.	.	i	.
CC[n+]1c(/C=C2/C=C(C)CC(C)(C)C2)sc2ccc(OC)cc21	10*	-6	i	-29.4	i	i
COc1ccc(C(=O)Nc2oc(-c3ccccc3)c(-c3ccccc3)c2C#N)cc1	7*	-0.55	i	-16.4	i	i
COc1cccc(CNC(=O)c2cc3c(C)nc4ccccc4c3o2)c1	i	0.92	i	-14.1	i	i
